Reference: ChEMBL document CHEMBL4118144, “Design, Synthesis, and Testing of Potent, Selective Hepsin Inhibitors via Application of an Automated Closed-Loop Optimization Platform” (J Med Chem, 2018)
Calls of active or inactive are those of the source. The calls are words filed in the database; no cut-off is given here.

Experiments:
[1] = target: T1, Urokinase-type plasminogen activator (Homo sapiens, UniProt P00749); experiment: Inhibition of uPA (unknown origin)
Outline: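 uPA inhibition was run as an on-line biochemical assay integrated into the automated flow-synthesis platform. A 20 µL aliquot of each product solution was automatically captured, HPLC-purified, diluted and assayed. Some samples were instead screened manually, either from platform-synthesized material or from off-line synthesis. The read-out is IC50.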

Serine protease hepsin [2] = target: T2, Serine protease hepsin (Homo sapiens, UniProt P05981, D161E/R162K); experiment: Inhibition of recombinant C-terminal His10-tagged human Hepsin (R45 to […] residues) D161E/ R162K double mutant expressed in mouse NS0 cells using Boc-QRR-AMC as substrate after 15 mins by automated fluorescence assay
Outline: (§1)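 On-line assay integrated with the flow-synthesis platform: a 20 µL aliquot of each product solution captured automatically, HPLC-purified, then diluted and assayed.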

[3] = target: T1, Urokinase-type plasminogen activator; experiment: Inhibition of recombinant C-terminal His10-tagged human uPA (M1 to L431 residues) expressed in mouse NS0 cells using Z-GGR-AMC as substrate after 15 mins by automated fluorescence assay; outline: as §1
Homo sapiens [4] = species: Homo sapiens; experiment: Selectivity ratio of IC50 for recombinant C-terminal His10-tagged human uPA (M1 to L431 residues) to IC50 for recombinant C-terminal His10-tagged human Hepsin (R45 to […] residues) D161E/ R162K double mutant by automated fluorescence assay
[5] = Chromatographic hydrophobicity index, log D of the compound at pH 7 by HPLC/UV analysis; format: physicochemical; settings: buffer
Serine protease hepsin [6] = target: T2, Serine protease hepsin; experiment: Inhibition of recombinant C-terminal His10-tagged human Hepsin (R45 to […] residues) D161E/ R162K double mutant expressed in mouse NS0 cells using Boc-QRR-AMC as substrate after 15 mins by manual fluorescence assay
Homo sapiens [7] = species: Homo sapiens; experiment: Selectivity ratio of IC50 for recombinant C-terminal His10-tagged human uPA (M1 to L431 residues) to IC50 for recombinant C-terminal His10-tagged human Hepsin (R45 to […] residues) D161E/ R162K double mutant by manual fluorescence assay
[8] = target: T1, Urokinase-type plasminogen activator; experiment: Inhibition of recombinant C-terminal His10-tagged human uPA (M1 to L431 residues) expressed in mouse NS0 cells using Z-GGR-AMC as substrate after 15 mins by manual fluorescence assay
Serine protease hepsin [9] = target: T3, Serine protease hepsin (Homo sapiens, UniProt P05981); experiment: Inhibition of doxycycline induced Hepsin in human MCF10A cells using Boc-QRR-AMC as substrate preincubated for 24 hrs followed by doxycycline induction for 24 hrs and subsequent addition of substrate by fluorescence assay; format: cell-based
Serine protease hepsin [10] = target: T3, Serine protease hepsin; experiment: Inhibition of hepsin-mediated conversion of Pro-HGF into active form in human Hs578T cells assessed as decrease in MET phosphorylation at 1 to 10 uM preincubated for 30 mins followed by recombinant human pro-HGF addition measured after 30 mins by immunoblot method; format: cell-based
Outline: (§2)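 Hs578T or HCC1937 breast cells incubated with DMSO or inhibitor, then 50 ng/mL recombinant human Pro-HGF added; MET pathway activation (phospho-MET) assessed by immunoblotting.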

Serine protease hepsin [11] = target: T3, Serine protease hepsin; experiment: Inhibition of doxycycline induced Hepsin in human MCF10A cells assessed as prevention in loss of HAI-1 level at 10 uM preincubated for 30 mins followed by doxycycline addition measured after 6 hrs by Immunoblot assay; format: cell-based
Outline: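 MCF10A-Indu20-hepsin cells (Dox-inducible hepsin) pretreated 30 min with compound or DMSO, then hepsin induced with 100 ng/mL doxycycline for 6 h; HAI-1 protein scored by immunoblot.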

Serine protease hepsin [12] = target: T3, Serine protease hepsin; experiment: Inhibition of hepsin-mediated conversion of Pro-HGF into active form in human Hs578T cells assessed as decrease in MET phosphorylation at 100 nM preincubated for 30 mins followed by recombinant human pro-HGF addition measured after 30 mins by immunoblot method; format: cell-based; outline: as §2
Serine protease hepsin [13] = target: T3, Serine protease hepsin; experiment: Inhibition of hepsin-mediated conversion of Pro-HGF into active form in human HCC1937 cells assessed as decrease in MET phosphorylation at 100 nM preincubated for 30 mins followed by recombinant human pro-HGF addition measured after 30 mins by immunoblot method; format: cell-based; outline: as §2

T3 sequence (P05981 1-162 limits assumed): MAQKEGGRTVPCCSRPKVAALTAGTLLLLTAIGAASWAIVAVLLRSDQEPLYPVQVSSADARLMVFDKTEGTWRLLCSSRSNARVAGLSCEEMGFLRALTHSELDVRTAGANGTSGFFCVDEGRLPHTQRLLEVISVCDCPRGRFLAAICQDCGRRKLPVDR
T3 sequence (P05981 163-417 limits assumed): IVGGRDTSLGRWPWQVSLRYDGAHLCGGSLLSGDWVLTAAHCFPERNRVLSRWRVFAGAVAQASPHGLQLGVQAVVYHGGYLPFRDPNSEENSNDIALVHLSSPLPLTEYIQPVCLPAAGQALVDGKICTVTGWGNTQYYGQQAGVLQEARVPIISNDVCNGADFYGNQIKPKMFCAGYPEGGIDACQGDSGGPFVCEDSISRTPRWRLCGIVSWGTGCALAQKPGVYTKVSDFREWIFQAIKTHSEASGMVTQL

Structure (SMILES)	IC50 (Serine protease hepsin [2]) [µM]	IC50 [3] [µM]	Ratio IC50 (Homo sapiens [4])	chromatographic logD [5]	further results
CN(C)C(=O)N1CCN(C(=O)[C@@H](Cc2cccc(C(=N)N)c2)NS(=O)(=O)c2ccc3ccccc3c2)CC1	6.55				IC50 [1]: > 10 µM
CCOC(=O)c1ccc(OC(=O)CCCCCNC(=N)N)cc1 [GABEXATE]	0.383				
CCCCC(NS(=O)(=O)c1ccc(C)cc1)C(=O)Nc1ccc(Br)cc1 (stereo not given)	58	58	1		
COC(=O)C(Cc1cccc(C(=N)N)c1)NC(=O)CNS(=O)(=O)c1ccc(C)cc1 (stereo not given)	3.14	> 10			
CCCCC(NS(=O)(=O)c1ccc(C)cc1)C(=O)Nc1ccc(C(=N)N)cc1F (stereo not given)	0.9	8	9	1.4	
N=C(N)c1ccc(/C=C2\CCCC/C(=C\c3ccc(C(=N)N)cc3)C2=O)cc1	0.272	0.484			
COC(=O)N1CCN(C(=O)[C@H](Cc2cccc(C(=N)N)c2)NS(=O)(=O)c2ccc3ccccc3c2)CC1	6.19				
CCCCC(NS(=O)(=O)c1ccc(C)cc1)C(=O)Nc1cccc(C(=N)N)c1 (stereo not given)	73	19	0.26	1.1	
N=C(N)NCCC[C@@H](NC(=O)c1ccc2ccccc2c1O)C(=O)N1CCC[C@@H]1C(N)=O	> 10				
C[C@@H](Oc1cc(-c2cnn(C3CCNCC3)c2)cnc1N)c1c(Cl)ccc(F)c1Cl					inhibition (Serine protease hepsin [12]): Active; inhibition (Serine protease hepsin [13]): Active
N=C(N)c1ccc2cc(OC(=O)c3ccc(N=C(N)N)cc3)ccc2c1 [NAFAMOSTAT]	0.005				
N=C(N)c1ccc(C[C@@H](NC(=O)CNS(=O)(=O)c2ccc3ccccc3c2)C(=O)N2CCCCC2)cc1	4.46				
N=C(N)c1cccc(C[C@H](NS(=O)(=O)c2ccc3ccccc3c2)C(=O)N2CCCC(C(=O)NCc3cccs3)C2)c1 (stereo not given in full)	0.676	2.43			IC50 (Serine protease hepsin [6]): 0.33 µM; Ratio IC50 (Homo sapiens [7]): 18; IC50 [8]: 6 µM
CC1CNc2c(cccc2S(=O)(=O)N[C@@H](CCCN=C(N)N)C(=O)N2CC[C@H](C)CC2C(=O)O)C1 (stereo not given in full)	> 10				

Now from value to molecule, other results behind:

IC50 (Serine protease hepsin [2]) [µM]	IC50 [3] [µM]	Ratio IC50 (Homo sapiens [4])	chromatographic logD [5]	Structure (SMILES)	further results
1.8	7.2	4	0.8	Cc1ccc(S(=O)(=O)NC(C(=O)Nc2ccc(C(=N)N)cc2)C(C)C)cc1 (stereo not given)	
1.4	> 19	> 13	0.4	Cc1ccc(S(=O)(=O)NC(C(=O)Nc2ccc(C(=N)N)cc2)C2CCOCC2)cc1 (stereo not given)	
5	24.5	5	1.7	Cc1ccc(C(=O)N[C@@H](C(=O)Nc2ccc(C(=N)N)cc2)C2CCCCC2)cc1	
0.86	64	74	0.4	Cc1ccc(S(=O)(=O)NC(C(=O)Nc2ccc(C(=N)N)cc2)C2CCCC2)cc1 (stereo not given)	
0.1	18	180	1.5	N=C(N)c1ccc(NC(=O)[C@H](NS(=O)(=O)c2ccc(Cl)cc2)C2CCCCC2)cc1	
1.13	> 10			Cc1ccc(S(=O)(=O)NC(CCc2ccccc2)C(=O)Nc2ccc(C(=N)N)cc2)cc1 (stereo not given)	IC50 (Serine protease hepsin [6]): 0.87 µM; Ratio IC50 (Homo sapiens [7]): 30; IC50 [8]: 26 µM
11	68	6	1.4	Cc1ccc(S(=O)(=O)NC(CC(=O)Nc2ccc(C(=N)N)cc2)C2CCCCC2)cc1 (stereo not given)	
0.5 to 0.9	3 to 5	3 to 10	1.2	CCCCC(NS(=O)(=O)c1ccc(C)cc1)C(=O)Nc1ccc(C(=N)N)cc1 (stereo not given)	
			0.9	Cc1ccc(S(=O)(=O)NC(C(=O)Nc2ccc(C(=N)N)cc2)c2ccccc2)cc1 (stereo not given)	IC50 (Serine protease hepsin [6]): 0.25 µM; IC50 [8]: 60 µM
0.7	16	23	1.5	Cc1ccc(S(=O)(=O)NC(CC2CCCC2)C(=O)Nc2ccc(C(=N)N)cc2)cc1 (stereo not given)	
0.3	12	40	1.3	COc1ccc(S(=O)(=O)N[C@@H](C(=O)Nc2ccc(C(=N)N)cc2)C2CCCCC2)cc1	
1.1	22	20	1.2	N=C(N)c1ccc(NC(=O)[C@H](NS(=O)(=O)c2ccccc2)C2CCCCC2)cc1	
0.6 to 0.9	11 to 20	12 to 33	1.2	Cc1ccc(S(=O)(=O)NC(CC(C)C)C(=O)Nc2ccc(C(=N)N)cc2)cc1 (stereo not given)	
3	1	0.3	1.6	Cc1ccc(S(=O)(=O)NCC(Cc2ccccc2)C(=O)Nc2ccc(C(=N)N)cc2)cc1 (stereo not given)	
0.68	4.7	7	1.7	N=C(N)c1ccc(NC(=O)[C@H](NS(=O)(=O)c2ccc(C(F)(F)F)cc2)C2CCCCC2)cc1	IC50 (Serine protease hepsin [9]): 3.15 µM; inhibition (Serine protease hepsin [10]): Active; IC50 (Serine protease hepsin [6]): 0.85 µM; Ratio IC50 (Homo sapiens [7]): > 2300; IC50 [8]: > 1950 µM; inhibition (Serine protease hepsin [11]): inactive
2	43	22	1.5	Cc1ccc(NC(=O)N[C@@H](C(=O)Nc2ccc(C(=N)N)cc2)C2CCCCC2)cc1	
1.5 to 3	5.3 to 28	3 to 9	0.5	Cc1ccc(S(=O)(=O)N2CCCC2C(=O)Nc2ccc(C(=N)N)cc2)cc1 (stereo not given)	
> 19	24	< 1	1.8	Cc1ccc(S(=O)(=O)N(C)C(CC(C)C)C(=O)Nc2ccc(C(=N)N)cc2)cc1 (stereo not given)	
			1.3	Cc1ccc(S(=O)(=O)N[C@H](C(=O)Nc2ccc(C(=N)N)cc2)C2CCCCC2)cc1	IC50 (Serine protease hepsin [6]): 0.22 µM
